# From ChEMBL document CHEMBL1140925, “Nuclear factor-kappaB mediated inhibition of cytokine production by imidazoline scaffolds” (J Med Chem, 2009)
# What was measured:
# HeLa [1] = assay: Cell cycle arrest in TNF-alpha-stimulated human HeLa cells transfected with NFkappaB-Luc assessed as accumulation at diploid G1 phase at 5 uM after 8 hrs by propidium iodide-based flow cytometry; assay type: functional
# Procedure, shortened: (§1)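 HeLa NF-κB-luc cells (stable, hygromycin-selected) were treated with vehicle (1% DMSO) or compound at 40–0.2 µM final for 8 h at 37 °C, 5% CO2. Adherent cells were trypsinized, resuspended in PBS/50% FBS, fixed overnight in 70% ice-cold ethanol and washed with cold PBS/10% FBS, then analysed for cell cycle by flow cytometry.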
# HeLa [2] = assay: Cell cycle arrest in TNF-alpha-stimulated human HeLa cells transfected with NFkappaB-Luc assessed as accumulation at diploid G2 phase at 0.5 uM after 8 hrs by propidium iodide-based flow cytometry; assay type: functional; procedure, shortened: as §1
# HeLa [3] = assay: Cell cycle arrest in TNF-alpha-stimulated human HeLa cells transfected with NFkappaB-Luc assessed as accumulation at diploid G2 phase at 10 uM after 8 hrs by propidium iodide-based flow cytometry; assay type: functional; procedure, shortened: as §1
# HeLa [4] = assay: Cell cycle arrest in TNF-alpha-stimulated human HeLa cells transfected with NFkappaB-Luc assessed as accumulation at diploid stage at 5 uM after 8 hrs by propidium iodide-based flow cytometry; assay type: functional; procedure, shortened: as §1
# HeLa [5] = assay: Cell cycle arrest in TNF-alpha-stimulated human HeLa cells transfected with NFkappaB-Luc assessed as accumulation at diploid G2 phase at 20 uM after 8 hrs by propidium iodide-based flow cytometry; assay type: functional; procedure, shortened: as §1
# HeLa [6] = assay: Cell cycle arrest in TNF-alpha-stimulated human HeLa cells transfected with NFkappaB-Luc assessed as accumulation at diploid G1 phase at 0.1 uM after 8 hrs by propidium iodide-based flow cytometry; assay type: functional
# HeLa [7] = assay: Effect on cell cycle arrest in TNF-alpha-stimulated human HeLa cells assessed as cell debris level at 20 uM after 8 hrs by propidium iodide-based flow cytometry; assay type: functional
# HeLa [8] = assay: Cell cycle arrest in TNF-alpha-stimulated human HeLa cells transfected with NFkappaB-Luc assessed as accumulation at S phase at 20 uM after 8 hrs by propidium iodide-based flow cytometry; assay type: functional; procedure, shortened: as §1
# HeLa [9] = assay: Cell cycle arrest in TNF-alpha-stimulated human HeLa cells transfected with NFkappaB-Luc assessed as accumulation at diploid stage at 0.05 uM after 8 hrs by propidium iodide-based flow cytometry; assay type: functional
# HeLa [10] = assay: Cell cycle arrest in TNF-alpha-stimulated human HeLa cells transfected with NFkappaB-Luc assessed as accumulation at G2/G1 phase at 0.5 uM after 8 hrs by propidium iodide-based flow cytometry; assay type: functional; procedure, shortened: as §1
# HeLa [11] = assay: Cell cycle arrest in TNF-alpha-stimulated human HeLa cells transfected with NFkappaB-Luc assessed as accumulation at diploid G2 phase at 5 uM after 8 hrs by propidium iodide-based flow cytometry; assay type: functional; procedure, shortened: as §1
# HeLa [12] = assay: Cell cycle arrest in TNF-alpha-stimulated human HeLa cells transfected with NFkappaB-Luc assessed as accumulation at diploid G1 phase at 20 uM after 8 hrs by propidium iodide-based flow cytometry; assay type: functional; procedure, shortened: as §1
# Blood = assay: Antiinflammatory activity in human whole blood assessed as inhibition of IL-1-beta-induced TNFalpha production preincubated 2 hrs before addition of IL1-beta measured after 18 hrs by ELISA; assay type: functional, tissue-based; conditions: Homo sapiens, Blood
# Procedure, shortened: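 Human blood from donors with white count in the normal range, diluted 1:10 in RPMI-1640 with 10% FBS, penicillin and streptomycin. Aliquots were preincubated with vehicle (0.1% DMSO final) or compound at 10, 3, 1, 0.3 or 0.1 µM final for 2 h at 37 °C, 5% CO2. IL-1β (200 U/mL) was then added for 18 h, and plasma was collected and frozen. Cytokine was measured by ELISA.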
# HeLa [13] = assay: Effect on cell cycle arrest in TNF-alpha-stimulated human HeLa cells assessed as cell debris level at 1 uM after 8 hrs by propidium iodide-based flow cytometry; assay type: functional
# HeLa [14] = assay: Cell cycle arrest in TNF-alpha-stimulated human HeLa cells transfected with NFkappaB-Luc assessed as accumulation at diploid stage at 0.5 uM after 8 hrs by propidium iodide-based flow cytometry; assay type: functional; procedure, shortened: as §1
# [15] = Inhibition of TNF-alpha-induced NF-kappaB-mediated transcription expressed in human HeLa cells co-transfected with renilla luciferase-TK gene preincubated for 30 mins before TNFalpha challenge measured after 8 hrs by dual-glo luciferase reporter gene assay; assay type: cell-based
# Procedure, shortened: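 HeLa cells were transiently cotransfected (lipofectamine 2000, 5–6 h) with 6×κB pNF-κB-luc and the pRL-TK Renilla control, then grown 24 h. They were pretreated 30 min with 0.312–20 µM (1% DMSO vehicle), then stimulated with 25 ng/mL TNF-α for 8 h at 37 °C. Dual-Glo firefly signal was normalized to Renilla luminescence.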
# HeLa [16] = assay: Cell cycle arrest in TNF-alpha-stimulated human HeLa cells transfected with NFkappaB-Luc assessed as accumulation at G2/G1 phase at 5 uM after 8 hrs by propidium iodide-based flow cytometry; assay type: functional; procedure, shortened: as §1
# HeLa [17] = assay: Cell cycle arrest in TNF-alpha-stimulated human HeLa cells transfected with NFkappaB-Luc assessed as accumulation at G2/G1 phase after 8 hrs by propidium iodide-based flow cytometry
# HeLa [18] = assay: Cell cycle arrest in human HeLa cells transfected with NFkappaB-Luc assessed as accumulation at diploid stage at 20 uM after 8 hrs by propidium iodide-based flow cytometry; assay type: functional; procedure, shortened: as §1
# [19] = Cytotoxicity against human whole blood lymphocytes assessed as survival cell count in millions at 3 uM by trypan blue staining based hemocytometer
# HeLa [20] = assay: Effect on cell cycle arrest in TNF-alpha-stimulated human HeLa cells assessed as cell aggregate level at 0.05 uM after 8 hrs by propidium iodide-based flow cytometry; assay type: functional
# [21] = Cytotoxicity against human whole blood lymphocytes assessed as survival cell count in millions at 10 uM by trypan blue staining based hemocytometer
# HeLa [22] = assay: Effect on cell cycle arrest in TNF-alpha-stimulated human HeLa cells assessed as cell aggregate level at 20 uM after 8 hrs by propidium iodide-based flow cytometry; assay type: functional
# HeLa [23] = assay: Effect on cell cycle arrest in TNF-alpha-stimulated human HeLa cells assessed as cell debris level at 10 uM after 8 hrs by propidium iodide-based flow cytometry; assay type: functional
# [24] = Inhibition of TNF-alpha-induced NF-kappaB-mediated transcription expressed in human HeLa cells preincubated for 30 mins before addition of TNFalpha measured after 8 hrs by luciferase reporter gene assay; assay type: cell-based
# Procedure, shortened: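 HeLa/NF-κB-luc cells (5.0 × 10⁵ cells/mL) were grown 24 h, then switched to serum-free DMEM. They were pretreated 30 min at 37 °C with 0.05–20 µM imidazoline (1% DMSO vehicle), then stimulated with 25 ng/mL TNF-α for 8 h. Steady-Glo luminescence was normalized to TNF-α activation, and EC50 was taken from a variable-slope sigmoidal fit. Values are the mean of two independent experiments.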
# HeLa [25] = assay: Cell cycle arrest in TNF-alpha-stimulated human HeLa cells transfected with NFkappaB-Luc assessed as accumulation at diploid G1 phase at 0.5 uM after 8 hrs by propidium iodide-based flow cytometry; assay type: functional; procedure, shortened: as §1
# HeLa [26] = assay: Cell cycle arrest in human HeLa cells transfected with NFkappaB-Luc assessed as accumulation at diploid G1 phase at 20 uM after 8 hrs by propidium iodide-based flow cytometry; assay type: functional; procedure, shortened: as §1
smiles,measurement,setting,value
CCOC(=O)[C@]1(c2ccccc2)N=C(c2ccccc2)N(Cc2ccccc2)[C@@H]1c1ccccc1 (racemic),Activity,HeLa [1],66.37%
same,Activity,HeLa [2],13.4%
same,Activity,HeLa [3],15.01%
same,Activity,HeLa [4],100%
same,Activity,HeLa [5],14.75%
same,Activity,HeLa [6],64.5%
same,Activity,HeLa [7],14.57%
same,Activity,HeLa [8],19.29%
same,Activity,HeLa [9],100%
same,Ratio,HeLa [10],1.91
same,Activity,HeLa [11],13.84%
same,Activity,HeLa [12],65.96%
same,IC50,Blood,1.18 µM
same,Activity,HeLa [13],4.88%
same,Activity,HeLa [14],100%
same,EC50,[15],4.67 µM
same,Ratio,HeLa [16],1.91
same,Ratio,HeLa [17],1.91
same,Activity,HeLa [18],100%
same,Activity,[19],1.7 mL⁻¹
same,Activity,HeLa [20],0%
same,Activity,[21],1.6 mL⁻¹
same,Activity,HeLa [22],0%
same,Activity,HeLa [23],15.28%
same,EC50,[24],2.5 µM
same,Activity,HeLa [25],64.08%
same,Activity,HeLa [26],65.19%
